Data set [1] relates to Salmonella typhimurium. Put plainly: Mutagenic activity in Salmonella typhimurium by Ames test under metabolic conditions. Type of data set: toxicity, organism-based. The conditions noted are these: salmonella enterica subsp. enterica serovar typhimurium. A general note: In the Ames test, an excess of revertant colonies over the control signals mutagenicity.
For data set [2], the system named is Plasmodium berghei. As to the kind of experiment: Antimalarial activity against Plasmodium berghei ANKA expressing GFP infected in NMRI mouse assessed as reduction in parasitemia at 10 mg/kg/day, po qd for 4 days measured at 24 hrs after last dose relative to control. The data set is classed as functional. More on the design: scale not given: the % may be the effect or the level left. Put shortly:
(§1)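 P. berghei-infected mice dosed orally once daily on days 0–3, first dose 4 h postinfection, at 3, 10, 30 and 100 mg/kg/day. Red blood cell parasitemia and plasma exposure measured on day 4, 24 h after last dose; ED50 derived from dose-response; survival then monitored for 26 further days as mean survival days.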

Data set [3] concerns the target T1, Inward rectifier potassium channel 2 (Homo sapiens, UniProt P63252).
T1 sequence (P63252 whole entry): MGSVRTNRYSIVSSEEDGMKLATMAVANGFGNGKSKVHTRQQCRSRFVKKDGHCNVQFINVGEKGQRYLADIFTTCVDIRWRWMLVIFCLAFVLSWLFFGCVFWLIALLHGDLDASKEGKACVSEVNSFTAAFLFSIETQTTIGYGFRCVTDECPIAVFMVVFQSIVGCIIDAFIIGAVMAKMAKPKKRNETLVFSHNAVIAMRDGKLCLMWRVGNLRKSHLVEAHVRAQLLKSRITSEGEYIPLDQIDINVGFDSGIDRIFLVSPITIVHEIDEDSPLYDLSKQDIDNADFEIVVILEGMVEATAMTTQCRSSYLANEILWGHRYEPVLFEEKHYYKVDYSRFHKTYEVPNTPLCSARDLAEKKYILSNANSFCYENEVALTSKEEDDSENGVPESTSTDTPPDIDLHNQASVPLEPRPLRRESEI
Put plainly: Inhibition of human Kir2.1 channel.

Data set [4] is described as follows: AUC in NMRI mouse at 1 mg/kg, iv and 5 mg/kg, po by LC-MS/MS analysis. The conditions noted are these: plasma. Type of data set: ADME, organism-based.
A further data set deals with hERG (KCNH2) (Homo sapiens, UniProt Q12809). Put plainly: Inhibition of human ERG expressed in CHO cells at 10 uM relative to control. The data set is classed as cell-based. The conditions noted are these: CHO cells expressing human ERG.
Data set [5] concerns Plasmodium berghei. Put plainly: Antimalarial activity against Plasmodium berghei ANKA expressing GFP infected in NMRI mouse assessed as effect on mouse survival at 10 mg/kg/day, po qd for 4 days measured at 24 hrs after last dose. The data set is classed as functional, organism-based. Summed up:
as §1

Data set [6] relates to Salmonella typhimurium. Put plainly: Mutagenic activity in Salmonella typhimurium by Ames test. Type of data set: toxicity, organism-based. The settings on record: salmonella enterica subsp. enterica serovar typhimurium.
The test system of data set [7] is Plasmodium berghei. Put plainly: Antimalarial activity against Plasmodium berghei ANKA expressing GFP infected in NMRI mouse assessed as mean survival days at 100 mg/kg/day, po qd for 4 days measured at 24 hrs after last dose. Type of data set: functional. Put shortly:
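P. berghei-infected mice dosed orally once daily on days 0–3, starting 4 h postinfection, in groups of 3, 10, 30 and 100 mg/kg/day. Red blood cell parasitemia and plasma exposure measured on day 4, 24 h after the last dose. Mean survival days then monitored over 26 further days.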

The next data set has as its target T2, Cytochrome P450 1A2 (Homo sapiens, UniProt P05177).
T2 sequence (P05177 whole entry): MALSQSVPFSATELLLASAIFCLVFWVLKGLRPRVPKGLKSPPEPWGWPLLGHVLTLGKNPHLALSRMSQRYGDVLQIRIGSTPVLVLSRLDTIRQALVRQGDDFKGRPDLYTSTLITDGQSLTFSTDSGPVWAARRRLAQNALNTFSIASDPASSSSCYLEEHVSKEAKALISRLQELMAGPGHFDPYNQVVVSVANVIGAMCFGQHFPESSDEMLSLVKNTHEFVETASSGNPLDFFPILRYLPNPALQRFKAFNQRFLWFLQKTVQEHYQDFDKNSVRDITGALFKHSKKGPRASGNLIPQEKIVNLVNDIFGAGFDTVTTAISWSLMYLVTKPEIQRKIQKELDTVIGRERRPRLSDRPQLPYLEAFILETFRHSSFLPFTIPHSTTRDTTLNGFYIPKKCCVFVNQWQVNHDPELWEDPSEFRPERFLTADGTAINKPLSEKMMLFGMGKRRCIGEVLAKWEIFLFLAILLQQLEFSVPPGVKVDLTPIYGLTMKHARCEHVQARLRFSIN
Put plainly: Inhibition of human recombinant CYP1A2 expressed in baculovirus-infected insect cells preincubated for 15 mins followed by substrate addition measured after 30 mins by luminescence assay. The conditions noted are these: recombinant enzyme, 0.5 h. Type of data set: ADME.

Data set [8] in a line: Terminal half life in NMRI mouse at 5 mg/kg, po by LC-MS/MS analysis. Type of data set: ADME, organism-based. Further details: dose 5 mg/kg, route oral. The conditions noted are these: in vivo, read-out: beta t1/2 (converted).
The target in a further data set is Cytochrome P450 2D6 (Homo sapiens, UniProt P10635). Put plainly: Inhibition of human recombinant CYP2D6 expressed in baculovirus-infected insect cells preincubated for 15 mins followed by substrate addition measured after 30 mins by luminescence assay. The settings on record: recombinant enzyme, 0.5 h. Type of data set: ADME.
Data set [9] concerns Plasmodium berghei. As to the kind of experiment: Antimalarial activity against Plasmodium berghei ANKA expressing GFP infected in po dosed NMRI mouse assessed as reduction in parasitemia administered qd for 4 days measured at 24 hrs after last dose. The data set is classed as functional. Summed up:
as §1

A short description of data set [10]: Genotoxicity in micronucleus (unknown origin) under metabolic conditions. The data set is classed as ADME.
Another data set deals with T3, Cytochrome P450 2B6 (Homo sapiens, UniProt P20813).
T3 sequence (P20813 whole entry): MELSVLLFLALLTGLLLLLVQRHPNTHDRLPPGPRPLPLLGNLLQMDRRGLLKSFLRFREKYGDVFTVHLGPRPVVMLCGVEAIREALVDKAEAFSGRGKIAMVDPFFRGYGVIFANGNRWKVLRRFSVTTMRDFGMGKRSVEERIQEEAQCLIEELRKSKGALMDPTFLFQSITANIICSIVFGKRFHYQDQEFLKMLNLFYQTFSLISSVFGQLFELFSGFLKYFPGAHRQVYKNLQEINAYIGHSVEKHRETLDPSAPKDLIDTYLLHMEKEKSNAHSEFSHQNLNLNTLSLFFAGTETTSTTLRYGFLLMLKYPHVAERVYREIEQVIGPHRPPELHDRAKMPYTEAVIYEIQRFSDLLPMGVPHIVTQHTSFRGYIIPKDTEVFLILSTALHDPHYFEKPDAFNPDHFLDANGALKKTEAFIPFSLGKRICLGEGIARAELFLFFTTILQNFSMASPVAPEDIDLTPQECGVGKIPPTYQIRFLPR
As to the kind of experiment: Inhibition of human recombinant CYP2B6 expressed in baculovirus-infected insect cells preincubated for 15 mins followed by substrate addition measured after 30 mins by luminescence assay. Type of data set: ADME. The conditions noted are these: recombinant enzyme, 0.5 h.

In data set [11] the test system is Plasmodium berghei. As to the kind of experiment: Antimalarial activity against Plasmodium berghei ANKA expressing GFP infected in NMRI mouse assessed as increase in mouse survival at 30 mg/kg/day, po qd for 4 days measured at 24 hrs after last dose. The data set is classed as functional, organism-based. Summed up:
as §1

For a further data set, the system named is Plasmodium falciparum. Put plainly: Antimalarial activity against chloroquine, pyrimethamine, sulfadoxine and quinine-resistant Plasmodium falciparum W2. The data set is classed as functional, organism-based.

This is an account of results in ChEMBL document CHEMBL3098117, “Identification and optimization of an aminoalcohol-carbazole series with antimalarial properties” (ACS Med Chem Lett, 2013).

Activity calls are given as the source filed them. No cut-off for these calls is given here.

Cytochrome P450 2D6, sequence (P10635 whole entry): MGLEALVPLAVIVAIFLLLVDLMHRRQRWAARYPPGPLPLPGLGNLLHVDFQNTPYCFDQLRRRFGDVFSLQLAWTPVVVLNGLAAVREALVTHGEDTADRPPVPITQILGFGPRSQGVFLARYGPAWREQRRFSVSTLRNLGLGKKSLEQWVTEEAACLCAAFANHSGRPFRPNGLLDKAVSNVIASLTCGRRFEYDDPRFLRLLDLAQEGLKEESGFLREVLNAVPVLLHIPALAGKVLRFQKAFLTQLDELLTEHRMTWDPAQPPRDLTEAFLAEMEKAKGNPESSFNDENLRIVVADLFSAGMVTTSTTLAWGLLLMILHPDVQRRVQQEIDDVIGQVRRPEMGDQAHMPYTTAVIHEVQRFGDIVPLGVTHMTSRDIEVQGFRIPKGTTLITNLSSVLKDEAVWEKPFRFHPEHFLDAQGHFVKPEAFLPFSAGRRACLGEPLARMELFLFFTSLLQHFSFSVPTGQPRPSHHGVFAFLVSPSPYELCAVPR
hERG (KCNH2), sequence (Q12809 whole entry): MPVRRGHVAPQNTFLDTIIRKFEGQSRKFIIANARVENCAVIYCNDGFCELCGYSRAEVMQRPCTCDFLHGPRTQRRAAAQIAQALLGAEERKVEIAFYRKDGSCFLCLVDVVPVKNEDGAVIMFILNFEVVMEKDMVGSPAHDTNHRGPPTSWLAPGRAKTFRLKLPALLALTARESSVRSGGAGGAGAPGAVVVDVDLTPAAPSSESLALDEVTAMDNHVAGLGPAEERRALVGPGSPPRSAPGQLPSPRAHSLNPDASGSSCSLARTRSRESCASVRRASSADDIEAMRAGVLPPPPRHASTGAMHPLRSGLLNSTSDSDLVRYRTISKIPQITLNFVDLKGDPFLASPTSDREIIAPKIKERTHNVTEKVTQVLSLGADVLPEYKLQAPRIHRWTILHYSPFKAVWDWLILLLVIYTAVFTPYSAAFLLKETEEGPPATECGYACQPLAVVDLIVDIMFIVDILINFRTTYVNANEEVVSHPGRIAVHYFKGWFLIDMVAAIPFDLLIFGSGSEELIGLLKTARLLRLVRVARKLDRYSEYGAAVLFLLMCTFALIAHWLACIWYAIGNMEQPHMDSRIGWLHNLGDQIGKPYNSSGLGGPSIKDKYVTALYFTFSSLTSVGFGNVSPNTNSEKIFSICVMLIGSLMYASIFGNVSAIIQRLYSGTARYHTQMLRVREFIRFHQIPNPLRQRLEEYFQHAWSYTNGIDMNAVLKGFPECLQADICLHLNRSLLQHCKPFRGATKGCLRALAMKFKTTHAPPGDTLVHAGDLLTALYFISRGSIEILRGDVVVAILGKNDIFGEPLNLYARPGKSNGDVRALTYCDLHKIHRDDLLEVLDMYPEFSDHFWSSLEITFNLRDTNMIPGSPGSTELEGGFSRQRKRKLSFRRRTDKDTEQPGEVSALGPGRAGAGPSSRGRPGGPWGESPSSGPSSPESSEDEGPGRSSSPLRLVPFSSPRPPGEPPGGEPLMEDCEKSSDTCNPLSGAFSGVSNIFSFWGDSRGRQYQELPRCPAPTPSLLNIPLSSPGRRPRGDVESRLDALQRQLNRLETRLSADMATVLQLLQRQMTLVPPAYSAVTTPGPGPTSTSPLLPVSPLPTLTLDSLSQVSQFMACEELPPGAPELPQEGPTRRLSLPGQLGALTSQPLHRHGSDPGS

Broadly, the AUC is concentration integrated over time. The term inhibition denotes the relative decrease from the control value, in per cent. The ED50 is the dose that gives a 50% effect, or the effect in half of the subjects. Take `OC(CNC1CCCCC1)Cn1c2ccc(Br)cc2c2cc(Br)ccc21` (racemic): the Activity entry with Salmonella typhimurium [1] is “Non-toxic”; in the data set with Plasmodium berghei [2], 38%; in the data set on Salmonella typhimurium [6], “Non-toxic”; in the data set with Plasmodium berghei [9], “Dose dependent effect”; in data set [10], “Non-toxic”. Moreover, the “inhibition (INH)” value in data set [3] is “Not Active”; on Cytochrome P450 1A2 it was “Active”; on Cytochrome P450 2D6, “Active”; at Cytochrome P450 2B6 it was “Active”. Also, the AUC in [4] is 3750 ng·h/mL. The compound further showed an inhibition at 10 µM on hERG (KCNH2) of 99%. The result with Plasmodium berghei [5] was inactive. Moreover, the MSD with Plasmodium berghei [7] is 30 days. Besides, the half-life in data set [8] is 15 h. In addition, in the data set on Plasmodium berghei [9], the median effective dose (ED50) is 11.4 mg/kg/day. Besides, the outcome in the data set with Plasmodium berghei [11] and with Plasmodium falciparum was Active.
